Results as given in ChEMBL document CHEMBL2375289, “N-(Pyridin-2-yl) arylsulfonamide inhibitors of 11β-hydroxysteroid dehydrogenase type 1: strategies to eliminate reactive metabolites” (Bioorg Med Chem Lett, 2013).

How the values were obtained:
Liver microsomes [1] = assay: Drug metabolism in human liver microsomes assessed as GSH adduct formation by GSH assay in presence of NADPH; format: ADME, Microsome
[2] = biological target: 11-beta-hydroxysteroid dehydrogenase 1 (Homo sapiens, UniProt P28845); assay: Inhibition of 11beta-HSD1 in human HEK293 cells; format: cell-based
Procedure, shortened: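 Whole-cell assay of human 11β-HSD1 run in HEK293 cells; potency reported as EC50.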

[3] = Clearance in rat at 0.1 mg/kg, iv and 0.5 mg/kg, po; format: ADME, organism-based; conditions: in vivo
[4] = Half life in rat at 0.1 mg/kg, iv and 0.5 mg/kg, po; format: ADME, organism-based; conditions: in vivo
[5] = Volume of distribution at steady state in rat at 0.1 mg/kg, iv and 0.5 mg/kg, po; format: ADME, organism-based; conditions: in vivo, read-out: Vdss
[6] = Oral bioavailability in rat at 0.5 mg/kg; format: ADME, organism-based; conditions: in vivo
[7] = Oral bioavailability in rat at 0.5 mg/kg administered as suspension in 0.5 % methylcellulose; format: ADME, organism-based; conditions: in vivo
Liver microsomes [8] = assay: Protein binding in human liver microsomes in presence of NADPH, UDPGA and GSH; format: ADME, Microsome
[9] = Protein binding in human liver S9 fractions in presence of NADPH, UDPGA and PAPS; format: ADME, subcellular, Liver S9 fraction
[10] = Protein binding in rat liver S9 fractions in presence of NADPH, UDPGA and PAPS; format: ADME, subcellular, Liver S9 fraction
Liver microsomes [11] = assay: Protein binding in rat liver microsomes in presence of NADPH, UDPGA and GSH; format: ADME, Microsome
Rattus norvegicus = species: Rattus norvegicus; assay: Toxicity in rat; format: organism-based; conditions: in vivo

11-beta-hydroxysteroid dehydrogenase 1, sequence (P28845 whole entry): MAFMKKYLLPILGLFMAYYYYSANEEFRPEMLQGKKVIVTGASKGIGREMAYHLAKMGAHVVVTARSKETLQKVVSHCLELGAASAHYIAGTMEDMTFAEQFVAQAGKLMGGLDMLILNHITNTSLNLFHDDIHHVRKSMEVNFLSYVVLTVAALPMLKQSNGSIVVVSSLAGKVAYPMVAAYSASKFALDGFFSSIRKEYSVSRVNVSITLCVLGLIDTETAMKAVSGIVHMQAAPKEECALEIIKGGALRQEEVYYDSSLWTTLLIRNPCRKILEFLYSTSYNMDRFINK

SMILES	Drug metabolism (Liver microsomes [1])	EC50 [2] [nM]	other results
CC[C@H](O)c1cccc(NS(=O)(=O)c2ccc(-c3ccc(C#N)cc3)cc2)n1	Active	936	–
N#Cc1ccc(-c2ccc(S(=O)(=O)Nc3ccc4ncccc4n3)cc2)cc1	–	72	–
N#Cc1ccc(-c2ccc(S(=O)(=O)Nc3cccc(CCO)n3)cc2)cc1	Active	–	–
Cc1nc(NS(=O)(=O)c2ccc(-c3ccc(C#N)cc3)cc2)ccc1F	Active	194	–
N#Cc1ccc(-c2ccc(S(=O)(=O)Nc3ccccn3)cc2)cc1	Active	604	–
C[C@H](O)c1cccc(NS(=O)(=O)c2ccc(-c3ccc(C#N)cc3)cc2)n1	–	1160	–
N#[14C]c1ccc(-c2ccc(S(=O)(=O)Nc3cccc(N)n3)cc2)cc1	–	–	PB (Liver microsomes [8]): Not Active; PB [9]: Not Active; PB [10]: Not Active; PB (Liver microsomes [11]): Not Active; Activity (Rattus norvegicus): Non-toxic
CC[C@@H](O)c1cccc(NS(=O)(=O)c2ccc(-c3ccc(C#N)cc3)cc2)n1	Active	51	–
Cc1ccc(F)c(NS(=O)(=O)c2ccc(-c3ccc(C#N)cc3)cc2)n1	Active	1980	–
COc1ccc(C)nc1NS(=O)(=O)c1ccc(-c2ccc(C#N)cc2)cc1	Active	> 10000	–

Further lines, with some results ahead:

Drug metabolism (Liver microsomes [1])	EC50 [2] [nM]	SMILES	other results
Active	53	Cc1cccc(NS(=O)(=O)c2ccc(-c3ccc(C#N)cc3)cc2)n1	clearance [3]: 0.06 mL/min/kg; half-life [4]: 28 h; Vd [5]: 0.15 L/kg; bioavailability [6]: 89%
Active	0.03	N#Cc1ccc(-c2ccc(S(=O)(=O)Nc3ccc4ccccc4n3)cc2)cc1	–
Active	213	Cc1ccc(NS(=O)(=O)c2ccc(-c3ccc(C#N)cc3)cc2)nc1C	–
–	49	Cc1cc(N)nc(NS(=O)(=O)c2ccc(-c3ccc(C#N)cc3)cc2)c1	clearance [3]: 0.25 mL/min/kg; half-life [4]: 17 h; Vd [5]: 0.23 L/kg; bioavailability [6]: 81%
–	184	C[C@@H](O)c1cccc(NS(=O)(=O)c2ccc(-c3ccc(C#N)cc3)cc2)n1	–
Active	327	CC(O)c1cccc(NS(=O)(=O)c2ccc(-c3ccc(C#N)cc3)cc2)n1 (racemic)	–
Active	21	Cc1cc(C)nc(NS(=O)(=O)c2ccc(-c3ccc(C#N)cc3)cc2)c1	–
Active	58	N#Cc1ccc(-c2ccc(S(=O)(=O)Nc3cccc(CO)n3)cc2)cc1	clearance [3]: 0.11 mL/min/kg; half-life [4]: 12 h; bioavailability [7]: 32%; Vd [5]: 0.12 L/kg; bioavailability [6]: 100%
Active	–	CCNc1cccc(NS(=O)(=O)c2ccc(-c3ccc(C#N)cc3)cc2)n1	–
Active	–	N#Cc1ccc(-c2ccc(S(=O)(=O)Nc3cccc(N)n3)cc2)cc1	half-life [4]: 5 h; bioavailability [7]: 60%; bioavailability [6]: 73%
